Results of several laboratories.
MAOA: Amine oxidase [flavin-containing] A (MAOA, Homo sapiens, UniProt P21397)
ahcY: ahcY (Saccharolobus solfataricus, UniProt P50252)
CTSS: Cathepsin S (CTSS, Homo sapiens, UniProt P25774)

| Compound | target | assay | endpoint | value |
| --- | --- | --- | --- | --- |
| C#CCN(C)CCCCCCCCOCc1ccc(CN(C)c2c3c(nc4ccccc24)CCCC3)cc1 | MAOA | enzyme activity, inhibitor, fluorescence | IC50 | 8.29 µM |
| Cc1ccc(F)c(CNS(=O)(=O)c2cccc3cccnc23)c1 | Amine oxidase [flavin-containing] B (Maob, Mus musculus, UniProt Q8BW75) | enzyme activity, inhibitor, fluorescence | IC50 | 1.81 µM |
| CNC(=O)c1ccc(-c2cnn3ccc(C(=O)N(C)c4ccc(Cl)c(C(=O)OC)c4)cc23)cc1 | MAOA | cell-free assay | IC50 | > 30 µM |
| C#CCN(C)CCCCCCCOc1cccc(CN(C)c2c3c(nc4ccccc24)CCCC3)c1 | MAOA | enzyme activity, inhibitor, fluorescence | IC50 | 7.68 µM |
| CN(C)c1cccc2c(S(=O)(=O)NCCCCCCCCCCC(=O)O)cccc12 | Fatty acid-binding protein, liver (FABP1, Homo sapiens, UniProt P07148) | binding, fluorescence | Kd | 200 nM |
| C#CCN(C)CCCCCOCc1ccc(CN(C)c2c3c(nc4ccc(C)cc24)CCCC3)cc1 | MAOA | enzyme activity, inhibitor, fluorescence | IC50 | 0.53 µM |
| NC(=O)c1cccc(C#CCN(CC[C@H](N)C(=O)O)C[C@H]2O[C@@H](n3cnc4c(N)ncnc43)[C@H](O)[C@@H]2O)c1 | ahcY | enzyme activity, inhibitor | IC50 | 8.5 µM |
| C#CCN(C)CCCCCCOc1cccc(CN(C)c2c3c(nc4ccc(F)cc24)CCCC3)c1 | MAOA | enzyme activity, inhibitor, fluorescence | IC50 | 50.7 µM |
| CC[C@H](C)[C@H](NC(=O)[C@H](Cc1ccc(O)cc1)NC(=O)[C@@H](NC(=O)[C@H](CCCNC(=N)N)NC(=O)[C@@H](N)CC(=O)O)C(C)C)C(=O)N[C@@H](Cc1cnc[nH]1)C(=O)N1CCC[C@H]1C(=O)N[C@@H](Cc1ccccc1)C(=O)O | Angiotensin-converting enzyme 2 (ACE2, Homo sapiens, UniProt Q9BYF1) | enzyme activity, inhibitor, fluorescence | IC50 | 4.9 µM |
| CC(C)C[C@H](NC(=O)[C@H]1O[C@@H]1C(=O)O)C(=O)NCCCCN=C(N)N | CTSS | enzyme activity, inhibitor | IC50 | 0.00073 µM |
| Cn1nccc1[C@]1(CNC(=O)c2ccc(F)c(F)c2-c2ccc(C(F)(F)F)cc2)NC(=O)NC1=O | CTSS | enzyme activity, inhibitor | IC50 | > 100 µM |
| O=C(O)[C@@H]1CS[C@H]2CS[C@H](CCS)N21 | sfhI (Serratia fonticola, UniProt Q9RMI1) | enzyme activity, inhibitor | IC50 | > 1000 µM |
| CC(=O)N(CC#Cc1cccc(C(N)=O)c1)C[C@H]1C[C@@H](n2ccc3c(Cl)ncnc32)[C@H](O)[C@@H]1O | ahcY | enzyme activity, inhibitor | IC50 | > 333 µM |
| CNC(=O)c1ccc(-c2cnn3ccc(C(=O)N(C)c4ccc(Cl)c(C(=O)O)c4)cc23)cc1 | Alpha-1A adrenergic receptor (ADRA1A, Homo sapiens, UniProt P35348) | cell-free assay | IC50 | > 30 µM |
